Results reported in the RNAGym collection of RNA variant scans (doi:10.1126/science.aae0568).
Variants at the floor of the assay were thinned out.

B1: tRNA (parent)
chain: GUUCCGUUGGCGUAAUGGUAACGCGUCUCCCUCCUAAGGAGAAGACUGCGGGUUCGAGUCCCGUACGGAACG

Variants of: B1
Assay: yeast fitness relative to wild type (ratio to wild type); higher = fitter; tRNA-Arg(CCU), competitive growth, 37 C, YPD
Summary of the method: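 A pool of Saccharomyces cerevisiae strains, each with a tRNA-Arg(CCU) gene variant at the native genomic locus, was competed in YPD at 37°C for 24 hours across six parallel replicates. The variants had been chemically synthesised at a 3% per-site mutation rate over 69 sites, and gene amplicons before and after competition were read by 100-nucleotide paired-end sequencing. Darwinian fitness relative to wild type rested on changes in genotype frequencies. Genotypes required ≥ 100 starting reads, and estimates < 0.5 were set to 0.5.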

Row | Variant | yeast fitness
1 | U19A U26A U64A | 0.553
2 | U19C A20U A70U | 0.794
3 | U19C C24G G50C | 0.768
4 | U19C G41A | 0.899
5 | U19C G38C G44C C46A G68C | ≤ 0.5
6 | U19C C22U C61A A70G | ≤ 0.5
7 | U19A C24A C30G C34U G51A G52C C66U | ≤ 0.5
8 | U19A C33U | 0.777
9 | U19C C46G | 0.943
10 | U19C C46A | 0.978
11 | U19C C46U | 1.06
12 | U19C C27U C29G C34A A42C A65G | 0.541
13 | U19C A20U C22U C27G G48C G51A | ≤ 0.5
14 | U19C G23C C29G A43U G50A A65C | ≤ 0.5
15 | U19A G23C | 0.549
16 | U19C A40U C55U A65G | ≤ 0.5
17 | U19C C31U G58A | 0.715
18 | U19C A40C U53A | 0.532
19 | U19C A45C G68C | ≤ 0.5
20 | U19A G25C A43U | 0.657
21 | U19C G23A A37C A65G | ≤ 0.5
22 | U19C C27U | 1.08
23 | U19C C27G | 0.579
24 | U19C C24U G51A | 0.66

Row | Variant | yeast fitness
25 | U19C A21U A43C C49U | 0.547
26 | U19C A43U A69U | 1.09
27 | U19C G23A C24A C29U C30U G63A | ≤ 0.5
28 | U19A C22U G63C | ≤ 0.5
29 | U19C A37G A65U | 0.58
30 | U19C C31A C66U | 0.555
31 | U19A C27U U28C C55U | ≤ 0.5
32 | U19A C34G G52A | ≤ 0.5
33 | U19C U32C A40C G41A | 0.674
34 | U19A C24U G38A U54C A69C | ≤ 0.5
35 | U19C A70G | 0.982
36 | U19C G51C C66U | ≤ 0.5
37 | U19A U28C G39C | ≤ 0.5
38 | U19C A57G A70U | 0.601
39 | U19C A37G C49A | ≤ 0.5
40 | U19C G41C A70U | 0.671
41 | U19C A20U A57G | 0.695
42 | U19A G50A G68C | ≤ 0.5
43 | U19C G25C | 1.04
44 | U19C A21C G39C C61U | ≤ 0.5
45 | U19A G50A A57C | 0.516
46 | U19C A21G U26G G39C C46A A70C | ≤ 0.5
47 | U19C G67C | 0.931
48 | U19C G67U | 1.07

Row | Variant | yeast fitness
49 | U19C G67A | 1
50 | U19A U64G | 0.687
51 | U19A U64C | 0.901
52 | U19C C24U A40C | 0.663
53 | U19A G39A G63C | ≤ 0.5
54 | U19A C31G | 1.02
55 | U19C A40U | 0.98
56 | U19C A40C | 1.1
57 | U19C A40G | 0.898
58 | U19C C24G A37U C46U U47A | ≤ 0.5
59 | U19C G25C G51C C60U | ≤ 0.5
60 | U19A C29A U32A U54C C55G C60G | ≤ 0.5
61 | U19C A65G G68U | 0.583
62 | U19A C27G C31U C62U | ≤ 0.5
63 | U19A C29G C33U U47A G51A C61U | ≤ 0.5
64 | U19C C24U C49A U54C C60G | ≤ 0.5
65 | U19C C24U U53A C62A C66U | ≤ 0.5
66 | U19A G67A | 0.866
67 | U19C C29A U32G G58A A69G | ≤ 0.5
68 | U19C A37G G56C | ≤ 0.5
69 | U19A G44C | 0.971
70 | U19A C24U G25C C49U | ≤ 0.5
71 | U19C C27G C29A C33A A43C | ≤ 0.5
72 | U19A C55G A57G | 0.5

Row | Variant | yeast fitness
73 | U19A C62A | 0.774
74 | U19C A21U C31U A42G A43U | 0.929
75 | U19C C31G C66G | ≤ 0.5
76 | U19C A57G G58C | 0.609
77 | U19C C29U A42C A57G | 0.541
78 | U19A G52A | 0.679
79 | U19A C29A G67A | ≤ 0.5
80 | U19C A45U C46U A57U | ≤ 0.5
81 | U19C G25C C29A G52A | ≤ 0.5
82 | U19A C24G C27U C30A G52C G56A | ≤ 0.5
83 | U19C A43G A69U | 1.05
84 | U19A C24A G48C | ≤ 0.5
85 | U19C C24G A37U U47A A57G | ≤ 0.5
86 | U19C C22U | 0.895
87 | U19A C33A C34U A36C | ≤ 0.5
88 | U19C G39A | 0.952
89 | U19A C46U | 0.958
90 | U19A C46A | 1.13
91 | U19A C49U G67A | 0.666
92 | U19C A21C C33U C61A A70C | ≤ 0.5
93 | U19C G67U A69G | 0.751
94 | U19A C33U A36U C66U | ≤ 0.5
95 | U19C C27G A65U G68U | ≤ 0.5
96 | U19C C22U G50A U64C | ≤ 0.5

Row | Variant | yeast fitness
97 | U19C C24G A36G A37U U47A | ≤ 0.5
98 | U19A C27G | 0.581
99 | U19A C27A | 0.775
100 | U19C C29U C61U G68C | ≤ 0.5
101 | U19A U26A C66A | 0.585
102 | U19A U32C | 0.848
103 | U19C G50A C61U | ≤ 0.5
104 | U19C A45C | 0.861
105 | U19C A45G | 1
106 | U19C C24U U32C A37C A45G A57C | 0.638
107 | U19A G48A G50A C62A G63C | 0.591
108 | U19C G48C A57G | 0.565
109 | U19A C24G G52C U64G | 0.535
110 | U19C G48A C62A U64C | 0.636
111 | U19C C31A A36C G44A A57U | ≤ 0.5
112 | U19C C49A C62A | ≤ 0.5
113 | U19C C29G C33G G41C C66U | ≤ 0.5
114 | U19C C34U A43U A70C | 0.572
115 | U19A G48C G67C | ≤ 0.5
116 | U19A C46A A69U | 0.752
117 | U19C A37G G44C G58A A65G | 0.63
118 | U19A U47G G50A | 0.55
119 | U19C C60A G68C | ≤ 0.5
120 | U19C A20U G56C A57U | 0.562

Row | Variant | yeast fitness
121 | U19C G51A | 0.681
122 | U19C C24U A69C | 0.789
123 | U19A C31U U53A | ≤ 0.5
124 | U19A C27G A40G | ≤ 0.5
125 | U19C A36C G58C | ≤ 0.5
126 | U19A C61A G68C | 0.648
127 | U19A U47A G58C | 0.602
128 | U19C G39A G58A | 0.613
129 | U19C C55G | 0.676
130 | U19C C55U | 0.807
131 | U19C A20U C22U C27G | 0.532
132 | U19C G50A A65C | 0.566
133 | U19C A21C G51A G58A | ≤ 0.5
134 | U19A C24G C33G C34G G51A | 0.531
135 | U19C G41C A65G | 0.663
136 | U19A C34G A43C A70G | ≤ 0.5
137 | U19C C29G A57G U59A G68U A70G | 0.55
138 | U19C C22G C24A | 0.72
139 | U19C C22G A70U | 0.743
140 | U19C C55G A65C | ≤ 0.5
141 | U19C A40C A65U | 0.605
142 | U19C A20C A21U G56A A69C | ≤ 0.5
143 | U19C A20U A43U | 0.66
144 | U19C G50A C55A C62U | ≤ 0.5

Row | Variant | yeast fitness
145 | U19A G44C G67C | 0.639
146 | U19C G25C A37G | 0.6
147 | U19C C33A | 0.636
148 | U19C A20U C22U C27G G39U | ≤ 0.5
149 | U19C A20U A69U | 1.05
150 | U19C C55U U59C C61G | ≤ 0.5
151 | U19A G25A A40C C46U | 0.588
152 | U19A G50U | 0.817
153 | U19C A69U | 0.925
154 | U19C A20C C33U U35A C49A | 0.539
155 | U19C G68A | 0.878
156 | U19C G56C A57G G68U | ≤ 0.5
157 | U19A C24G C33G C34G A57G | 0.579
158 | U19A C27U A45C G63A | 0.729
159 | U19C C24G A37U U47A | 0.524
160 | U19A C34G A40G | ≤ 0.5
161 | U19C C29A A43C | ≤ 0.5
162 | U19C A20G G67A | 0.76
163 | U19C A36U | 0.566
164 | U19A C33U A36U C60U | ≤ 0.5
165 | U19C C27A G50C | 0.577
166 | U19C C27U C46A C62G A69U | ≤ 0.5
167 | U19C C27A C31G U32C G39C | ≤ 0.5
